Bioassay records from PubChem.
Rows were chosen to be rich in hits. Some 1.9% of all compounds tested hit in one or more screens of this group.
CHRM5 agonist: CHRM5 agonism in calcium assay; P08912; CHO-K1 hM5 cells, Fluo-8 calcium fluorescence; 0% DMSO wells, 100% maximal acetylcholine response; activation, % at 3 µM; 360,000 tested, 0.19% active; AID 624037;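 active = activation above the run's mean over test compounds plus 3 SD, cut at about 23% in these data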;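 also: signal is peak over basal fluorescence ratio across the kinetic read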
Target sequence (P08912 whole entry, looked up): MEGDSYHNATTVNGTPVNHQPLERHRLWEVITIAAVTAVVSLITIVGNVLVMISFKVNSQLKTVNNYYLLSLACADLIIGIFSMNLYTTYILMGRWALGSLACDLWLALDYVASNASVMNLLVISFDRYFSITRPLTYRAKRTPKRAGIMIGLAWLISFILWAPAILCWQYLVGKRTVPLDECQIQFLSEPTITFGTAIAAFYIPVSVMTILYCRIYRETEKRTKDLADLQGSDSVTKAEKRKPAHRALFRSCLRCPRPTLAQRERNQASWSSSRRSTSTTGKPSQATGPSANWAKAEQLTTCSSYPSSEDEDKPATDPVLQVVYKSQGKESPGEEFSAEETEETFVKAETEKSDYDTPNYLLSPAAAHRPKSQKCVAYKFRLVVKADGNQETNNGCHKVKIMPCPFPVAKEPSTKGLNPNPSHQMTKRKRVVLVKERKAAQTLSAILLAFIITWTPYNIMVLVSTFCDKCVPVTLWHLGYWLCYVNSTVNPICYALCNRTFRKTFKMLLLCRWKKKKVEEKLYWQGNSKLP
M4 antag: CHRM4 antagonism in calcium assay; P08173; CHO-hM4 cells, ACh EC80, Fluo-8 calcium fluorescence; inhibition, % at 3 µM; 360,000 tested, 0.73% active; AID 624125;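 active = inhibition above its plate's cutoff, the mean inhibition of sample wells plus 3 SD, cut at about 27% in these data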;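 also: 0% = acetylcholine EC80 with DMSO and 100% = DMSO without agonist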
M4 PAM: potentiates acetylcholine response at human M4 receptor. CHO-K1 hM4/Gqi5, Fluo-8 calcium fluorescence, ACh EC20; 0% = ACh EC20, 100% = maximal ACh. activation, % at 3 µM. P08173. 360,000 tested, 0.4% active;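 active = activation above its plate's cutoff, the mean activation of sample wells plus 3 SD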
M4 ag: agonists of human muscarinic M4 receptor (CHRM4); P08173; CHO-K1 hM4/Gqi5, Fluo-8 calcium fluorescence; vehicle 0%, full acetylcholine response 100%; activation, % at 3 µM; 360,000 tested, 0.14% active;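 active = activation above the run mean over all test wells plus 3 SD, cut at about 32% in these data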;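 also: peak over basal fluorescence ratio per well then scaled between controls; 0% = DMSO wells and 100% = acetylcholine at EC100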
CHRM5 PAM: positive allosteric modulators of human muscarinic M5 receptor; P08912; CHO-K1 hM5, Fluo-8 calcium, ACh EC20 PAM; 0% = ACh EC20, 100% = ACh EC100; activation, % at 3 µM; 360,000 tested, 0.3% active;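 active = activation above the run cutoff, the mean activation of all test compounds plus 3 SD, cut at about 18% in these data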
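Assay system: CHO-K1 hM5 cells / Incubation: Fluo-8 loading 80 min at 37 °C plus 30 min room temperature / Technique: Fluo-8 calcium dye fluorescence, kinetic read / Repeats: single replicate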
M5 antag: CHRM5 antagonism in calcium assay | CHO-hM5 cells, Fluo-8 calcium fluorescence, ACh EC80 | inhibition, % at 3 µM | 360,000 tested, 0.59% active | AID 624040;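 active = inhibition above a per-plate cutoff, the mean of that plate's test compounds plus 3 SD, cut at about 27% in these data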;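 also: 0% = acetylcholine EC80 with DMSO and 100% = DMSO without agonist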
An asterisk follows results filed as active; ! = a repeat was not active.

SMILES | CHRM5 agonist | M4 antag | M4 PAM | M4 ag | CHRM5 PAM | M5 antag
CSc1ccccc1NC(=O)COC(=O)Cc1cccs1 | -1 | 7 | 4 | 1 | -3 | 4
CC[C@H](C)[C@H](NS(=O)(=O)c1ccc(C)cc1)C(=O)N1CCC(C(=O)N[C@H](C(=O)O)C(C)C)CC1 | 4 | 8 | 29 | 2 | 20* | -25
O=C(COC(=O)Cc1c(F)cccc1Cl)NC1CCS(=O)(=O)C1 (stereo unspecified) | 1 | -5 | 1 | 1 | -5 | 8
COC(=O)C1=CN(c2cccc(OCc3ccccc3)c2)C(N)=C(C#N)C1c1cccc(F)c1 (stereo unspecified) | 1 | 3 | 0 | 2 | -4 | 8
O=c1c2cccnc2n(-c2ccccc2)n1Cc1ccc(Cl)cc1 | -2 | -2 | 22* | 0 | -3 | 3
COc1ccccc1S(=O)(=O)Cc1ccc(C(=O)NC2CC2)o1 | -2 | -8 | 7 | 3 | 8 | 5
NC(N)=N/N=C/c1c(Cl)cccc1Cl | 29*! | -8 | -5 | 13 | -15 | -2
CC(C)(C)c1ccc(Cn2nc(CC(=O)O)c3ccccc3c2=O)cc1 | 3 | -6 | 12 | 0 | 21* | -22
Cc1nc2c(o1)CCc1ccccc1C2N1CCN(C)CC1 (stereo unspecified) | -10 | 98* | -9 | 1 | -43 | 98*
COc1ccc(NC(=O)c2ccccc2N2C(=O)C3C4C=CC(C5CC45)C3C2=O)c(OC)c1 (stereo unspecified) | 0 | -9 | 15* | 5 | 11 | 4
CN(C)c1ccc(-c2ccnc3c2CC(C)(C(=O)NCc2ccco2)O3)cc1 (stereo unspecified) | -2 | -1 | 5 | 0 | 2 | 1
O=C(NCc1ccccn1)C(=O)N/N=C/c1ccccc1O | -4 | 47* | -8 | -1 | 4 | -3
COc1cc(C)nn1-c1ccc(Cl)cc1 | -6 | -11 | 6 | 0 | 0 | 7
COc1ccc(C(=O)NCCS(=O)(=O)N2CCC3(CC2)OCCO3)cc1 | 1 | -18 | 18 | 2 | -4 | 1
Cc1ccc(S(=O)(=O)NCC(=O)NNC(=O)c2ccccc2Cl)cc1C | 1 | 5 | 8 | 2 | 1 | 6
S=C(NCc1ccc(Cl)cc1)Nc1ccncc1 | 6 | 16 | -9 | 18 | -15 | 41*
CC(=O)Nc1sc2c(c1C(c1ccccc1Cl)N1CCN(CCO)CC1)CCCC2 (stereo unspecified) | -5 | 11 | -15 | 6 | -25 | 65*
CC(C)NC(=O)C1(C)CCN1C(=O)c1cccc(F)c1 (stereo unspecified) | -3 | -19 | 2 | 2 | 0 | 3
CC(Oc1ccc2c3c(c(=O)oc2c1)CCC3)C(=O)NCc1cccnc1 (stereo unspecified) | -4 | 16 | 19* | 2 | -4 | 15
Cc1noc(C(=O)Nc2ccc(F)c(Cl)c2)c1Cl | 0 | 95* | -21 | 2 | -16 | 19
CSc1ccc(/C=c2\s/c(=C\C(=O)C(C)(C)C)n(CC(=O)NCCC3=CCCCC3)c2=O)cc1 | 0 | 3 | 9 | 3 | 0 | -9
CCN(C(=O)COC(=O)/C(C#N)=C/c1ccc(OC)cc1)C1CCS(=O)(=O)C1 (stereo unspecified) | -1 | 0 | 2 | 1 | -6 | 13
CCc1ccc(NC2=NCC(=O)N2Cc2ccc3c(c2)OCO3)cc1 | -9 | -6 | 21* | 2 | 7 | -4
CC1CCCC(C)N1C(=O)c1ccccc1Nc1ccc(SC(F)F)cc1 (stereo unspecified) | -6 | -7 | -2 | -1 | 22* | -6
CCn1c(SCC(=O)Nc2nccs2)nnc1C1CC1 | -2 | -2 | 25* | 0 | 4 | -3
SMILES | CHRM5 agonist | M4 antag | M4 PAM | M4 ag | CHRM5 PAM | M5 antag
Cc1cc(C)c(C#N)c(Sc2nc(C)c([N+](=O)[O-])c(C)c2C#N)n1 | -7 | 34* | 42* | 2 | -4 | 8
Cc1cc(=O)[nH]c2cc(Cl)ccc12 | 0 | 6 | 9 | 0 | 5 | 0
CCN(CC)CCNC(=O)c1ccc(NC(=O)c2ccc(Cl)c(S(=O)(=O)N3CCCCCC3)c2)cc1 | -19 | 70* | -46 | 1 | -33 | 79*
CC(C)C(C)NC(=O)CN1C(=O)NC2(CCCc3ccccc32)C1=O (stereo unspecified) | -1 | 4 | -4 | 0 | -4 | 5
CC(C)CC(N)c1csc(Nc2ccccn2)n1 (stereo unspecified) | 1 | 2 | -8 | 2 | -3 | -1
C=CCNC(=O)/C(C#N)=C/c1ccc(SC)cc1 | -1 | 5 | 7 | 1 | 2 | 5
C[C@@H]1CCCCO[C@H](CN(C)S(=O)(=O)c2cn(C)cn2)[C@H](C)CN([C@@H](C)CO)C(=O)c2cc(NC(=O)c3ccccc3)ccc2O1 | 1 | 0 | 3 | 0 | 1 | 9
CCCn1c(N)c(C(=O)CSc2nnc(C3CC3)n2C2CC2)c(=O)[nH]c1=O | 0 | -4 | 6 | 1 | 1 | 11
CC(=O)c1cc2c(cc1NS(=O)(=O)c1ccccc1)OCO2 | -7 | 30* | -10 | 2 | -5 | 14
COc1ccc(CN2CCC[C@]3(N[C@H](c4ccccc4)[C@@H]4C(=O)N(Cc5ccccc5)C(=O)[C@@H]43)C2=O)cc1 | 1 | -14 | -8 | 18 | -10 | 15
CCNC(=O)CC1C(=O)N(CC)C(=S)N1NC(=O)c1ccccc1 (stereo unspecified) | 1 | 21 | 17* | 5 | 28* | 29*
CC(NC(=O)COC(=O)C1CCN(c2ccc(C(F)(F)F)cn2)CC1)c1ccc(Br)cc1 (stereo unspecified) | -5 | -23 | 6 | 2 | 2 | -9
COc1ccc(-c2c[n+]3c(n2-c2ccccc2)SCC3)cc1 | -17 | 22 | -12 | 0 | 6 | 0
C(=C\c1ccccc1)/CN1CCN(C(c2cccs2)c2nnnn2C2CCCC2)CC1 (stereo unspecified) | -8 | 4 | -11 | -1 | -22 | 31*
COc1ccccc1OCCCCN1CCN(C(c2ccccc2)c2ccccc2)CC1 | -7 | 63* | -38 | 1 | -20 | 22
O=C(COC(=O)C1COc2ccccc2O1)Nc1cccc(Cl)c1 (stereo unspecified) | -1 | 6 | 0 | 1 | -7 | 18
CCC1Sc2ccc(S(=O)(=O)Nc3ccc(OC)c(OC)c3)cc2NC1=O (stereo unspecified) | 3 | 6 | -5 | 16 | -15 | 31*
N#C/C(=C\c1ccc(O)cc1)c1nc2ccccc2o1 | 10 | 14 | -11 | 9 | -9 | 10
COC(=O)c1cn(Cc2ccccc2C)nn1 | -2 | -7 | 22* | 2 | 7 | -8
